Compound activity: PubChem, several laboratories
A selection: hits, their analogues and other compounds. The true share with any hit is near 1.7%.
PLC-beta3 inh = inhibitors of human phospholipase C beta3; Q01970; Purified PLC-beta3, fluorogenic substrate, fluorescence; inhibition, % at 12.2 µM; 370,000 tested, 0.18% active; AID 720704; in the data active means inhibition above about 11%
UCH37 DUB inh = human UCH37 deubiquitinating enzyme inhibition; Q9Y5K5; purified proteasome/UCH37, Ub-AMC cleavage fluorescence; inhibition, % (test concentration not listed); 330,000 tested, 0.33% active; AID 588478;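 active means mean inhibition over replicate wells above about 20%, limit read from the data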
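System: Proteasome-associated human UCH37 deubiquitinase; Input: 0.15 nM proteasome in added enzyme buffer; Also added: Ub-AMC substrate from 1 µM stock; Incubation: 30 min compound-proteasome preincubation then 25 min substrate reaction, room temperature; Detection: fluorescence, ex 355 nm, em 460 nm; Read-out: % inhibition of Ub-AMC cleavage fluorescence; Benchmarks: no-proteasome and no-compound wells.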
Rpn11 block = blocks the human proteasome subunit Rpn11; O00487; human 26S proteasome, Ub4-pepOG fluorescence polarization; 20S core pre-blocked with epoxomicin; inhibition, % at 20 µM; 360,000 tested, 0.59% active; AID 588493;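 active means inhibition at 20 µM, scaled to each plate's controls, above about 33%, limit read from the data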
Target sequence (O00487 whole entry, looked up): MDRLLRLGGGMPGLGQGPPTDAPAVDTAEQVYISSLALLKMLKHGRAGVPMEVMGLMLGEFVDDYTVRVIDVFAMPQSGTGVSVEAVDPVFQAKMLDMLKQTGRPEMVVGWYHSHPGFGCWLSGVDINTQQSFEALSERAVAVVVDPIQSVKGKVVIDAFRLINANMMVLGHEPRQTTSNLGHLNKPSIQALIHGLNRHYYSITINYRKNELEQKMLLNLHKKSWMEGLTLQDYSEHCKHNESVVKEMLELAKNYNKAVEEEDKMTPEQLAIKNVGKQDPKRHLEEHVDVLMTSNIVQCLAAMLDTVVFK
PLCg1 inh = inhibitors of human phospholipase C gamma1. purified PLC-gamma1, fluorogenic substrate, fluorescence. inhibition, % at 12.2 µM. 370,000 tested, 0.84% active. AID 720700; in the data active means inhibition above about 9.5%
Rpn11 confirm = confirmation of human proteasome Rpn11 inhibitors. shares compounds with Rpn11 block. purified human 26S proteasome, Ub4-pepOG fluorescence polarization; proteasome pretreated with epoxomicin. inhibition, % at 20 µM. 1,900 tested, 29% active
MMP-2 counter = counter-screen for RPN11 inhibitors: inhibition of human MMP-2; shares compounds with Rpn11 block; recombinant MMP-2, FRET peptide cleavage fluorescence; inhibition, % at 20 µM; 1,900 tested, 4% active; AID 602330;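 further: human MMP-2 activated beforehand with APMA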
Thrombin FP = blocks bovine thrombin, flagging nonselective RPN11 hits; shares compounds with Rpn11 block; bovine thrombin cleavage of Ub4-pepOG, fluorescence polarization; inhibition, % at 20 µM; 1,900 tested, 13% active;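 active means mean inhibition at least 40% at 20 µM, or signal 3 deviations below plate average, so some actives read negative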
Of the large screens only hits and unclear results are named; the others gave an inactive call (follow-up assays come after a bar, where shown). Unless noted, no stated cut-off is given here; in the data, active means inhibition above about 40%; inactive means the rest.

CCS(=O)(=O)C1=NSC2=NC(=O)/C(=C\c3ccc(OC(=O)c4ccco4)c(OC)c3)C(=N)N21	Rpn11 block 118 | Rpn11 confirm inactive | MMP-2 counter inactive | Thrombin FP inactive
O=C1/C(=C/c2ccc([N+](=O)[O-])cc2)C=C(c2ccccc2)N1c1ccc(O)cc1	none
NC(=O)c1ccc(C=NO)[n+](Cc2ccccc2)c1	none (no result: PLC-beta3 inh, Rpn11 block, PLCg1 inh)
CN(CCO)c1cc(N2CCCCC2)c2nonc2c1[N+](=O)[O-]	none
COc1cc(/C=C2/C(=N)N3C(SC)=NSC3=NC2=O)ccc1OC(=O)c1ccco1	none
C=CCn1c(O)c(C=Nc2ccc(Cc3ccncc3)cc2)c(=O)[nH]c1=S	Rpn11 block 48 | Rpn11 confirm inactive | MMP-2 counter inactive | Thrombin FP inactive
CCN1C(=O)/C(=C/c2cnn(CC)c2C)SC1=S	none
Cc1occc1-c1nnc(SCC(=O)NCCc2ccccc2)n1Cc1ccccc1	Rpn11 block 85 | Rpn11 confirm inactive | MMP-2 counter inactive | Thrombin FP inactive
Cc1cccc(C=Nn2c(-c3ccncc3)n[nH]c2=S)c1	none (no result: PLC-beta3 inh, Rpn11 block, PLCg1 inh)
CCN(CC)c1ccc(C=NNc2nc3ccccc3[nH]2)cc1	none (no result: PLC-beta3 inh, Rpn11 block, PLCg1 inh)
O=C(O)c1ccccc1N/N=C/C1=C(N2CCOCC2)C(=C\c2ccccc2)/CC1	Rpn11 block 60 (no result: UCH37 DUB inh) | Rpn11 confirm inactive | MMP-2 counter inactive | Thrombin FP inactive
Cc1cc(/C=C2/C(=N)N3C(=NC2=O)SN=C3S(C)(=O)=O)c(C)n1-c1ccccc1F	none (no result: UCH37 DUB inh)
CCOC(=O)/C(C#N)=C\c1ccc(O)c(OC)c1	none
N=C1/C(=C\c2ccc(-c3cccc(Cl)c3)o2)C(=O)N=C2SC=C(c3ccccc3)N12	Rpn11 block 66 | Rpn11 confirm 73 | MMP-2 counter inactive | Thrombin FP 49
Cc1ccc(-n2c(-c3ccco3)nc3nc4ccccc4nc32)cc1	Rpn11 block 46 | Rpn11 confirm 43 | MMP-2 counter inactive | Thrombin FP inactive
CS(=O)(=O)C1=NN2C(=N)/C(=C\c3ccc(OC(=O)c4ccco4)cc3)C(=O)N=C2S1	none
O=C(CCCN1C(=O)/C(=C/c2ccc3c(c2)OCO3)SC1=S)Nc1ccc(C(=O)O)cc1	Rpn11 block 56 | Rpn11 confirm 52 | MMP-2 counter inactive | Thrombin FP inactive
CCc1ccc(NC(=O)CCc2nc3sc4c(c3c(=O)[nH]2)CCCC4)cc1	Rpn11 block 40 | Rpn11 confirm 55 | MMP-2 counter inactive | Thrombin FP inactive
CCOC(=O)NC(=O)CSc1nc2ccc(OCC)cc2[nH]1	none
C=CCn1c(C#N)c(N)sc1=N	Rpn11 block 45 | Rpn11 confirm inactive | MMP-2 counter inactive | Thrombin FP inactive
O=C(Nc1cccc2nsnc12)c1ccc(-c2ccc(Br)cc2)o1	Rpn11 block 53 | Rpn11 confirm inactive | MMP-2 counter inactive | Thrombin FP inactive
Cc1nc2ccccc2c(=O)n1N=Cc1ccccn1	none (no result: PLC-beta3 inh, Rpn11 block, PLCg1 inh)
O=C1OC(c2cccs2)=N/C1=C\c1ccc(-c2cccc(Cl)c2)o1	Rpn11 block 48 | Rpn11 confirm inactive | MMP-2 counter inactive | Thrombin FP inactive
CCn1c(C)cc(/C=C2/SC(=S)N(CC(=O)O)C2=O)c1C	UCH37 DUB inh 21, Rpn11 block 52 | Rpn11 confirm 97 | MMP-2 counter inactive | Thrombin FP 63
CCOc1ccc2c(c1)C(C)=CC(C)(C)N2S(=O)(=O)c1ccc(C)cc1	none
N#CCC(=O)NN=Cc1cn(Cc2ccc(Cl)cc2Cl)c2ccccc12	none (no result: PLC-beta3 inh, Rpn11 block, PLCg1 inh)
CCOC(=O)C1CCCN(Cc2nc3ccc([N+](=O)[O-])cc3c(=O)n2-c2ccc(OC)cc2OC)C1 (stereo not drawn)	Rpn11 block 109 | Rpn11 confirm inactive | MMP-2 counter inactive | Thrombin FP inactive
ON=CCCn1c(=S)sc2ccccc21	none (no result: PLC-beta3 inh, Rpn11 block, PLCg1 inh)
S=C(NN=Cc1ccc2ncccc2c1)Nc1cccnc1	none (no result: PLC-beta3 inh, Rpn11 block, PLCg1 inh)
Cc1nnc(-c2ccco2)c2cn(-c3cccc(Br)c3)nc12	Rpn11 block 46 | Rpn11 confirm inactive | MMP-2 counter inactive | Thrombin FP inactive
Cc1ccc(CNc2oc(-c3ccco3)nc2S(=O)(=O)c2ccccc2)cc1	Rpn11 block 80 | Rpn11 confirm inactive | MMP-2 counter inactive | Thrombin FP inactive
